According to ChEMBL document CHEMBL1147929, “Synthesis and in vitro photodynamic activities of water-soluble fluorinated tetrapyridylporphyrins as tumor photosensitizers” (Bioorg Med Chem Lett, 2007):
pIC50: −log10 of the molar value. Active and inactive are the calls of the source. The rule behind the calls is not given here.

Tests used:
HeLa [1] = assay: Phototoxicity against HeLa cells assessed as photo-induced growth inhibition after 48 hrs by MTT assay; format: functional, cell-based, Homo sapiens
Procedure, shortened: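 HeLa cells pre-incubated 1 h with a range of porphyrin concentrations. Without washing, cells were irradiated 1 h with a fluorescent lamp (530–620 nm; 0.44 mW/cm², 1.6 J/cm²). They were then incubated 48 h at 37 °C, and survival fraction was read by MTT. Non-irradiated cells served as dark controls.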

HeLa [2] = assay: Cytotoxicity in HeLa cells assessed as PDT-induced ROS generation after 2 hrs by flow cytometry; format: functional, cell-based; conditions: Homo sapiens
Procedure, shortened: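 HeLa cells exposed to porphyrins at […] for 2 h, then irradiated with visible light. Intracellular ROS probed with 2,7-dichlorofluorescin (DCF). DCF fluorescence read by flow cytometry after 2 h of porphyrin treatment. Untreated cells served as baseline.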

HeLa [3] = assay: Induction of apoptosis in HeLa cells assessed as accumulation at subG1 phase by FACS flow cytometry; format: functional, cell-based; conditions: Homo sapiens
Procedure, shortened: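 HeLa cells treated with 0, 4.6, 9.2, 18.4, 27.6 or 36.8 μM porphyrin, then stained with propidium iodide. The sub-G1 population was measured from DNA content histograms by FACS flow cytometry and taken as apoptotic cells. Values are means ± S.D.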

[4] = Homo sapiens, HeLa, light or radiation study, 48 h

SMILES | pIC50 (HeLa [1]; [4]) | Activity (HeLa [2]) | pIC50 (HeLa [1]; hela) | Activity (HeLa [3])
C[n+]1ccc(-c2c3nc(c(-c4cc[n+](C)cc4)c4ccc([nH]4)c(-c4cc[n+](C)cc4)c4nc(c(-c5cc[n+](C)cc5)c5ccc2[nH]5)C=C4)C=C3)cc1 | 5.52 |  |  | 
C[n+]1cccc(-c2c3nc(c(-c4ccc[n+](C)c4F)c4ccc([nH]4)c(-c4ccc[n+](C)c4F)c4nc(c(-c5ccc[n+](C)c5F)c5ccc2[nH]5)C=C4)C=C3)c1F |  | Active | 5.96 | Dose-dependent effect
C[n+]1cc(F)c(-c2c3nc(c(-c4c(F)c[n+](C)cc4F)c4ccc([nH]4)c(-c4c(F)c[n+](C)cc4F)c4nc(c(-c5c(F)c[n+](C)cc5F)c5ccc2[nH]5)C=C4)C=C3)c(F)c1 |  | Active | 6.06 | 
C[n+]1ccc(-c2c3nc(c(-c4cc[n+](C)cc4)c4ccc([nH]4)c(-c4cc[n+](C)cc4)c4ccc([nH]4)c(-c4cc[n+](C)cc4)c4nc2C=C4)C=C3)cc1 |  | Active |  | 
C[n+]1ccc(-c2c3nc(c(-c4cc[n+](C)cc4F)c4ccc([nH]4)c(-c4cc[n+](C)cc4F)c4nc(c(-c5cc[n+](C)cc5F)c5ccc2[nH]5)C=C4)C=C3)c(F)c1 | 4.40 | Active |  | Dose-dependent effect
